This series concerns the target Multidrug resistance-associated protein 1 (Homo sapiens, UniProt P33527). Nature of the series: Inhibition of MRP1 in human 2008/MRP1 cells assessed as potentiation of doxorubicin-induced cytotoxicity by measuring cell survival at 2 uM after 5 days by MTS assay relative to control. Type of series: cell-based. The settings on record: 120 h. The method in brief:
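2008/MRP1 cells (retroviral human MRP1 transfectant; RPMI 1640, 10% FBS) at 4,000 per well, with 100 nM doxorubicin plus crude, unpurified click products in DMSO: 2 µM in the primary screen, 1 µM in the secondary. Incubated 5 days at 37 °C. MTS/PMS added for 2 h at 37 °C, absorbance read at 490 nm. % survival is relative to wells without DOX or product. Run in triplicate, at least three experiments.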

Survival data for 53 compounds are collected here from ChEMBL document CHEMBL4257575, “Discovery of Novel Flavonoid Dimers To Reverse Multidrug Resistance Protein 1 (MRP1, ABCC1) Mediated Drug Resistance in Cancers Using a High Throughput Platform with "Click Chemistry"” (J Med Chem, 2018).

Multidrug resistance-associated protein 1, sequence (P33527 whole entry): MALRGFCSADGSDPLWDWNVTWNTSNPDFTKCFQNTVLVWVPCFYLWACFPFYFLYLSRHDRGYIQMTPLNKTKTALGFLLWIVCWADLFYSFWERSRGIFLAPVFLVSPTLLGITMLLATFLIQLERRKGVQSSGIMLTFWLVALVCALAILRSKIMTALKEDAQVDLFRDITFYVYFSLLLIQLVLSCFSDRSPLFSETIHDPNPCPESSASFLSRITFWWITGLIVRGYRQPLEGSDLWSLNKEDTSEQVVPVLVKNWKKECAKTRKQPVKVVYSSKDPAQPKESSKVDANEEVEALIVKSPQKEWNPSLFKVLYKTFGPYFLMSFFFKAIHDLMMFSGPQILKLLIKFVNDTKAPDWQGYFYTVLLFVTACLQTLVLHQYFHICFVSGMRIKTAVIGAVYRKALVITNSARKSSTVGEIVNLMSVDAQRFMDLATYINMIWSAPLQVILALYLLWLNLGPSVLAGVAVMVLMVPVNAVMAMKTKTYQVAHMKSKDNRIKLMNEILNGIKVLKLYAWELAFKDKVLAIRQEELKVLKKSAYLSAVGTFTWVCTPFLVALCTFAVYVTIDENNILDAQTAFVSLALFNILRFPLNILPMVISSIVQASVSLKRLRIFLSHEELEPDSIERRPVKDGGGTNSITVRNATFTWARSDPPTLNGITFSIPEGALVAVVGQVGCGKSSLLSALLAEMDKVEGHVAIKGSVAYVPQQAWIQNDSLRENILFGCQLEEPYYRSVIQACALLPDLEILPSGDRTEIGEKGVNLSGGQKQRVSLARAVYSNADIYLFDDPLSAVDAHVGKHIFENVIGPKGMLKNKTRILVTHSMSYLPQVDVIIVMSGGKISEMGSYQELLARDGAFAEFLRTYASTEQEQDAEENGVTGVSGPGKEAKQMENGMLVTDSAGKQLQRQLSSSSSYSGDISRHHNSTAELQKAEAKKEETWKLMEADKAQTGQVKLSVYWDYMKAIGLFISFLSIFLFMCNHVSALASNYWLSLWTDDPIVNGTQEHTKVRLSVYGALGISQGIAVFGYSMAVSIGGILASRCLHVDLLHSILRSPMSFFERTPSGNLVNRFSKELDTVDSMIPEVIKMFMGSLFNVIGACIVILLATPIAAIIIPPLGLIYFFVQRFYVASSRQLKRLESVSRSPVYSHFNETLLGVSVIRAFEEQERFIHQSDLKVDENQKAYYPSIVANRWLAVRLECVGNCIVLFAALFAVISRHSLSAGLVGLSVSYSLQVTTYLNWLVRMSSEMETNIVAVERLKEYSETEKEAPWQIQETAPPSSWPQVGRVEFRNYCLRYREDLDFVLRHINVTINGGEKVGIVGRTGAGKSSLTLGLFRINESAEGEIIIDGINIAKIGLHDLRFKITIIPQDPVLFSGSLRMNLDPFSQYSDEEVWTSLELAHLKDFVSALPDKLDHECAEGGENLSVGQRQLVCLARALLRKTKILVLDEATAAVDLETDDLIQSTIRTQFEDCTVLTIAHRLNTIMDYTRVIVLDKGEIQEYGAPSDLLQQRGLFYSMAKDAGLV

With `O=c1cc(-c2ccccc2)oc2cc(OCCOCCOCCn3cc(CNc4ccccc4)nn3)ccc12`, the Survival was 90%. The figure for `Cc1ccc(O)c(C(=O)/C=C/c2ccc(OCCCCc3cn(CCOc4cccc5c(=O)cc(-c6ccccc6)oc45)nn3)cc2)c1` is 77%; for `O=c1cc(-c2ccc(OCCOCCOCCn3cc(CN(Cc4ccccc4)Cc4cn(CCOCCOCCOc5ccc(-c6cc(=O)c7cc(F)ccc7o6)cc5)nn4)nn3)cc2)oc2ccc(F)cc12` it is 54%; for `O=c1cc(-c2ccccc2)oc2cc(OCCOCc3cn(CCOCCOc4cccc(-c5oc6ccccc6c(=O)c5OCc5ccccc5)c4)nn3)ccc12` it is 77%. The figure for `O=c1cc(-c2ccc(OCCOCCn3cc(-c4cccc(-c5cn(CCOCCOc6ccc(-c7cc(=O)c8cc(F)ccc8o7)cc6)nn5)c4)nn3)cc2)oc2ccc(F)cc12` is 74%. Under `O=c1c(OCc2ccccc2)c(-c2cccc(OCCOCCn3cc(-c4ccc(-c5cn(CCOCCOc6cccc(-c7oc8ccccc8c(=O)c7OCc7ccccc7)c6)nn5)cc4)nn3)c2)oc2ccccc12` stands 82%; under `O=Cc1ccc(OCCCCc2cn(CCOCCOCCOc3ccc(-c4cc(=O)c5cc(F)ccc5o4)cc3)nn2)cc1`, 74%; under `O=c1cc(-c2ccc(OCCCc3cn(CCOCCOCCOc4ccc(-c5oc6ccccc6c(=O)c5OCc5ccccc5)cc4)nn3)cc2)oc2ccc(F)cc12`, 75%. Regarding `O=Cc1ccc(OCCCCc2cn(CCOCCOc3ccc(-c4oc5ccccc5c(=O)c4OCc4ccccc4)cc3)nn2)cc1`, the Survival is listed as 59%. The figure for `O=c1cc(-c2ccccc2)oc2cc(OCCOCc3cn(CCOc4cccc5c(=O)cc(-c6ccccc6)oc45)nn3)ccc12` is 68%; for `O=c1cc(-c2ccc(OCCOCCn3cc(CN(Cc4cn(CCOCCOc5ccc(-c6cc(=O)c7ccccc7o6)cc5)nn4)Cc4cn(CCOCCOc5ccc(-c6cc(=O)c7ccccc7o6)cc5)nn4)nn3)cc2)oc2ccccc12` it is 82%; for `O=c1cc(-c2ccc(OCCCc3cn(CCOCCOc4ccc(-c5oc6ccccc6c(=O)c5OCc5ccccc5)cc4)nn3)cc2)oc2ccccc12` it is 50%. Under `Cc1ccc(O)c(C(=O)/C=C/c2ccc(OCCCCc3cn(CCOCCOc4ccc(-c5oc6ccccc6c(=O)c5OCc5ccccc5)cc4)nn3)cc2)c1` stands 68%; under `Cc1ccc2oc(-c3ccc(OCCOCCOCCn4cc(-c5ccc(-c6cn(CCOCCOCCOc7ccc(-c8cc(=O)c9cc(C)ccc9o8)cc7)nn6)cc5)nn4)cc3)cc(=O)c2c1`, 74%; under `COc1cccc(COc2c(-c3ccc(OCCCCc4cn(CCOCCOc5ccc6c(=O)cc(-c7ccccc7)oc6c5)nn4)cc3)oc3ccccc3c2=O)c1`, 56%. The figure for `COc1cccc(COc2c(-c3ccc(OCCOCCn4cc(-c5cccc(-c6cn(CCOCCOc7ccc(-c8oc9ccccc9c(=O)c8OCc8cccc(OC)c8)cc7)nn6)c5)nn4)cc3)oc3ccccc3c2=O)c1` is 82%; for `O=c1cc(-c2ccccc2)oc2cc(OCCCCc3cn(CCOCCOc4cccc(-c5oc6ccccc6c(=O)c5OCc5ccccc5)c4)nn3)ccc12` it is 62%. For `COc1cccc(COc2c(-c3ccc(OCCOCCn4cc(CN(Cc5cn(CCOCCOc6ccc(-c7oc8ccccc8c(=O)c7OCc7cccc(OC)c7)cc6)nn5)Cc5cn(CCOCCOc6ccc(-c7oc8ccccc8c(=O)c7OCc7cccc(OC)c7)cc6)nn5)nn4)cc3)oc3ccccc3c2=O)c1`, the Survival is 86%. Under `O=c1[nH]c(-c2ccc(OCCCc3cn(CCOCCOCCOc4ccc(-c5cc(=O)c6cc(F)ccc6o5)cc4)nn3)cc2)nc2ccccc12` stands 51%; under `O=C(/C=C/c1ccc(OCCCCc2cn(CCOCCOc3ccc(-c4cc(=O)c5cc(F)ccc5o4)cc3)nn2)cc1)c1ccc(F)cc1O`, 70%. Under `COCOc1cc(OCc2ccccc2)c2c(=O)cc(-c3ccc(OCCCc4cn(CCOCCOCCOc5ccc(-c6cc(=O)c7cc(F)ccc7o6)cc5)nn4)cc3)oc2c1` stands 58%; under `O=c1cc(-c2ccccc2)oc2cc(OCCOCCOCCn3cc(CN4CCN(Cc5cn(CCOCCOCCOc6ccc7c(=O)cc(-c8ccccc8)oc7c6)nn5)CC4)nn3)ccc12`, 89%; under `O=c1cc(-c2ccccc2)oc2cc(OCCn3cc(-c4cccc(-c5cn(CCOc6ccc7occ(-c8ccccc8)c(=O)c7c6)nn5)c4)nn3)ccc12`, 90%. The figure for `Cc1ccc(C(=O)/C=C/c2ccc(OCCCCc3cn(CCOCCOc4ccc(-c5cc(=O)c6cc(F)ccc6o5)cc4)nn3)cc2)c(O)c1` is 71%. With `O=c1cc(-c2ccccc2)oc2cc(OCCCCc3cn(CCOCCOc4ccc(-c5cc(=O)c6cc(F)ccc6o5)cc4)nn3)ccc12`, the Survival came to 52%.

With `O=C(/C=C/c1ccc(OCCCCc2cn(CCOCCOCCOc3ccc(-c4cc(=O)c5ccccc5o4)cc3)nn2)cc1)c1ccccc1O`, the Survival is listed as 65%. The figure for `COc1cccc(COc2c(-c3ccc(OCCCCc4cn(CCOc5cccc6c(=O)cc(-c7ccccc7)oc56)nn4)cc3)oc3ccccc3c2=O)c1` is 51%. Under `O=c1c(OCc2ccccc2)c(-c2ccc(OCCOCCOCCn3cc(CN(Cc4cn(CCOCCOCCOc5ccc(-c6oc7ccccc7c(=O)c6OCc6ccccc6)cc5)nn4)Cc4cn(CCOCCOCCOc5ccc(-c6oc7ccccc7c(=O)c6OCc6ccccc6)cc5)nn4)nn3)cc2)oc2ccccc12` stands 81%; under `O=Cc1ccc(OCCCCc2cn(CCOCCOc3ccc(-c4cc(=O)c5ccccc5o4)cc3)nn2)cc1`, 75%. The figure for `COc1cccc(COc2c(-c3ccc(OCCOCCn4cc(CN(C)CCN(C)Cc5cn(CCOCCOc6ccc(-c7oc8ccccc8c(=O)c7OCc7cccc(OC)c7)cc6)nn5)nn4)cc3)oc3ccccc3c2=O)c1` is 64%; for `COc1cccc(COc2c(-c3ccc(OCCOCCn4cc(CCCCOc5ccc6c(=O)cc(-c7ccccc7)oc6c5)nn4)cc3)oc3ccccc3c2=O)c1` it is 86%; for `CN(CCN(C)Cc1cn(CCOCCOc2ccc(-c3oc4ccccc4c(=O)c3OCc3ccccc3)cc2)nn1)Cc1cn(CCOCCOc2ccc(-c3oc4ccccc4c(=O)c3OCc3ccccc3)cc2)nn1` it is 76%. With `O=c1cc(-c2ccccc2)oc2cc(OCCn3cc(CN(Cc4cn(CCOc5ccc6occ(-c7ccccc7)c(=O)c6c5)nn4)Cc4cn(CCOc5ccc6occ(-c7ccccc7)c(=O)c6c5)nn4)nn3)ccc12`, the Survival came to 87%. Under `COc1cccc(COc2c(-c3ccc(OCCCCc4cn(CCOCCOCCOc5ccc(-c6cc(=O)c7cc(F)ccc7o6)cc5)nn4)cc3)oc3ccccc3c2=O)c1` stands 60%; under `O=c1cc(-c2ccc(OCCOCCOCCn3cc(CN4CCN(Cc5cn(CCOCCOCCOc6ccc(-c7cc(=O)c8ccccc8o7)cc6)nn5)CC4)nn3)cc2)oc2ccccc12`, 100%.

On to `Cc1ccc(C(=O)/C=C/c2ccc(OCCCCc3cn(CCOCCOCCOc4ccc(-c5cc(=O)c6cc(C)ccc6o5)cc4)nn3)cc2)c(O)c1`, for which the Survival is 61%.

Regarding `CCc1ccc(O)c(C(=O)/C=C/c2ccc(OCCCCc3cn(CCOCCOCCOc4ccc(-c5oc6ccccc6c(=O)c5OCc5ccccc5)cc4)nn3)cc2)c1`, the Survival is 77%. The figure for `O=C(/C=C/c1ccc(OCCCCc2cn(CCOCCOCCOc3ccc(-c4cc(=O)c5cc(F)ccc5o4)cc3)nn2)cc1)c1ccccc1O` is 56%. For the compound `Cc1ccc(C(=O)/C=C/c2ccc(OCCCCc3cn(CCOCCOCCOc4ccc(-c5cc(=O)c6ccccc6o5)cc4)nn3)cc2)c(O)c1`, the Survival turned out to be 55%. The figure for `COc1cccc(COc2c(-c3ccc(OCCOCCn4cc(CN(CCOc5ccc6c(=O)cc(-c7ccccc7)oc6c5)Cc5ccccc5)nn4)cc3)oc3ccccc3c2=O)c1` is 79%; for `C#CCCCOc1ccc(-c2nc3ccccc3c(=O)[nH]2)cc1` it is 86%; for `COc1cccc(COc2c(-c3ccc(OCCCCc4cn(CCOCCOc5ccc(-c6cc(=O)c7cc(F)ccc7o6)cc5)nn4)cc3)oc3ccccc3c2=O)c1` it is 65%.

Take `O=c1cc(-c2ccccc2)oc2cc(OCCOCCOCCn3cc(COCCOc4ccc5c(=O)cc(-c6ccccc6)oc5c4)nn3)ccc12`: the Survival was 60%. Under `O=C(/C=C/c1ccc(OCCCCc2cn(CCOCCOCCOc3ccc4c(=O)cc(-c5ccccc5)oc4c3)nn2)cc1)c1ccc(F)cc1O` stands 67%. Under `CCc1ccc(O)c(C(=O)/C=C/c2ccc(OCCCCc3cn(CCOCCOc4ccc(-c5oc6ccccc6c(=O)c5OCc5ccccc5)cc4)nn3)cc2)c1` stands 69%; under `O=C(/C=C/c1ccc(OCCCCc2cn(CCOCCOc3ccc4c(=O)cc(-c5ccccc5)oc4c3)nn2)cc1)c1ccc(F)cc1O`, 64%. The figure for `COc1cccc(COc2c(-c3ccc(OCCOCCn4cc(CCCOc5ccc(-c6cc(=O)c7ccccc7o6)cc5)nn4)cc3)oc3ccccc3c2=O)c1` is 68%.

On to `O=c1cc(-c2ccccc2)oc2cc(OCCCc3cn(CCOCCOc4ccc(-c5cc(=O)c6cc(F)ccc6o5)cc4)nn3)ccc12`, for which the Survival was found to be 55%.

As for `O=c1cc(-c2ccc(OCCOCCn3cc(CNc4ccccc4)nn3)cc2)oc2ccccc12`, the Survival was 90%. `COCOc1cc(OCc2ccccc2)c2c(=O)cc(-c3ccc(OCCCc4cn(CCOCCOCCOc5ccc(-c6cc(=O)c7cc(C)ccc7o6)cc5)nn4)cc3)oc2c1`: the Survival came to 53%. Under `COc1cccc(COc2c(-c3ccc(OCCOCCn4cc(CCCCOc5ccc(C=O)cc5)nn4)cc3)oc3ccccc3c2=O)c1` stands 76%.

For the compound `Cc1ccc2oc(-c3ccc(OCCOCCOCCn4cc(CCCOc5ccc(-c6cc(=O)c7cc(F)ccc7o6)cc5)nn4)cc3)cc(=O)c2c1`, the Survival is recorded as 82%.

Turning to `COCOc1cc(OCc2ccccc2)c2c(=O)cc(-c3ccc(OCCCc4cn(CCOCCOCCOc5ccc(-c6oc7ccccc7c(=O)c6OCc6ccccc6)cc5)nn4)cc3)oc2c1`, the Survival is 89%.
